Screens (PubChem)
NPY-Y2 PAM-ag = NPY-Y2 potentiators or agonists, primary screen, cell-based. Neuropeptide Y receptor type 2 (Homo sapiens), P49146. cells expressing NPY-Y2, potentiator/agonist read-out. activation, % at 3.6 µM. actives 0.45% (n = 220,000). AID 1359, 2008; in the data active = activation above about 27%;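 also: cells stimulated with NPY near EC25 plus isoproterenol at EC100; 0% = vehicle plus submaximal agonist and 100% = vehicle plus saturating agonist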
Target sequence (P49146 whole entry, looked up): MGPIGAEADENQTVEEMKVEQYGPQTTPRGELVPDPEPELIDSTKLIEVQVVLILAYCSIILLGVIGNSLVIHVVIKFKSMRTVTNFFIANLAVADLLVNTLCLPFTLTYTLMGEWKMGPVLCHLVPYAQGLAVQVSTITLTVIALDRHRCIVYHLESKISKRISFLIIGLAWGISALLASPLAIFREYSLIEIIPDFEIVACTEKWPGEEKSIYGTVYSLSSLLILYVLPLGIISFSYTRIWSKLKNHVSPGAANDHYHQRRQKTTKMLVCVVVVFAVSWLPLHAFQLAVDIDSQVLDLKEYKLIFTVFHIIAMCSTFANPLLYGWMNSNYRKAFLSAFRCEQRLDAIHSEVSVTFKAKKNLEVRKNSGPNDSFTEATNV
NPY-Y1 PAM-ag = NPY-Y1 receptor potentiators or agonists, primary screen, cell-based | Neuropeptide Y receptor type 1 (Homo sapiens), P25929 | NPY-Y1 expressing cells, potentiator/agonist activation | activation, % at 3.6 µM | actives 0.37% (n = 220,000) | AID 1304, 2008; in the data active = activation above about 33%, passing the limit was not always enough;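 also: cells stimulated with NPY at EC10 then isoproterenol at EC100; 0% = low agonist plus stimulus and 100% = saturating agonist plus stimulus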
NPY-Y1 antag = NPY-Y1 receptor antagonists, primary screen, cell-based; inhibition, % at 3.6 µM; Neuropeptide Y receptor type 1 (Homo sapiens), P25929; actives 1% (n = 200,000); AID 1040, 2008; HEK293-CNG Y1 cells, membrane potential fluorescence; NPY at EC95, then isoproterenol;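 active = inhibition above the campaign mean inhibition of all tested compounds plus 3 SD, cut at about 20% in these data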;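 also: 0% = DMSO wells given NPY plus isoproterenol and 100% = isoproterenol alone without NPY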
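Material: HEK293 Y1/CNG channel cell line | Also added: NPY (25 nM), isoproterenol (1 µM), Ro 20-1724 (25 µM) | Compound: One concentration, 3.6 µM, in 0.4% DMSO | Schedule: 3 h dye uptake, 1 h room-temperature compound, 45 min post-isoproterenol | Signal: Membrane-potential fluorescent dye readout | Read-out: % inhibition of NPY effect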
NPY-Y2 antag = NPY-Y2 receptor antagonists, primary screen, cell-based. Neuropeptide Y receptor type 2 (Homo sapiens), P49146. NPY-Y2 expressing cells, antagonist mode. inhibition, % at 2.7 µM. actives 0.99% (n = 140,000). AID 793, 2007; in the data active = inhibition above about 17%;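 also: 0% = vehicle with agonist challenge and 100% = reference antagonist with challenge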
NPY-Y1 antag ct = NPY-Y1 receptor antagonists, selectivity check, counter-screen for NPY-Y2 antagonist project, cell-based. actives 19% (n = 710). cell-based NPY-Y1 antagonism counterscreen. inhibition, % at 3.6 µM. AID 1256, 2008. shares compounds with NPY-Y2 antag; in the data active = inhibition above about 20%;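 also: cells challenged with NPY then isoproterenol with cAMP sensed through a CNG channel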
NPY2 antag conf = NPY-Y2 receptor antagonists, retest of hits, confirmation, HEK293-CNG cells, membrane potential fluorescence, triplicate; inhibition, % at 2.8 µM; shares compounds with NPY-Y2 antag; actives 32% (n = 710); HEK293 NPY-Y2 CNG channel;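 active = mean inhibition of triplicate wells above the hit cutoff set in the primary screen, cut at about 17% in these data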;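 also: 0% = DMSO with NPY challenge and 100% = BIIE0246 high control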
An asterisk follows results filed as active; nt = not tested or not shown; + = active, no number. An excerpt weighted towards active compounds, which were near 1.8% of everything screened.

SMILES | NPY-Y2 PAM-ag | NPY-Y1 PAM-ag | NPY-Y1 antag | NPY-Y2 antag | NPY-Y1 antag ct | NPY2 antag conf
CCOC(=O)c1c(CSC(=N)N)n(-c2ccc(Br)cc2)c2cc(Br)c(OC(C)=O)cc12 | 74* | 81* | -3 | 26* | 14 | 16
CCCc1cc(-c2n[nH]c(=S)n2C(C)c2ccccc2)cs1 (configuration not stated) | -21 | -10 | 18 | 20* | 15 | 11
CCOc1ccc(Oc2c(/C=N/NC(C)=O)c(C)nn2-c2ccccc2)cc1 | -11 | -56 | 12 | 32* | 16 | 31*
COC(=O)c1ccc(OC)c(CSc2nnc(COc3ccccc3)o2)c1 | -4 | -34 | 13 | 18* | 7 | 11
c1ccc(OCCSc2nc3ccccc3[nH]2)cc1 | 4 | -15 | 5 | -2 | nt | nt
O=C(CCn1c(=O)[nH]c2ccccc2c1=O)N1CCN(c2cccc(C(F)(F)F)c2)CC1 | -3 | 10 | 4 | 3 | nt | nt
CC(Sc1ccc(Cl)cc1)C(=O)Nc1ccccc1-c1ccccc1 (configuration not stated) | -25 | -37 | 18 | 20* | 15 | 25*
Cc1ccc(C)c(NS(=O)(=O)c2cc(C(=O)Nc3ccccc3-c3ccccc3)ccc2Cl)c1 | -33 | 3 | 1 | 69* | 2 | 103*
Cc1ccc(NC(=S)NCc2ccc3c(c2)OCO3)cc1C | -25 | -14 | 12 | 18* | 15 | 18*
FC(F)(F)c1nc(-c2cccs2)ncc1-c1nnnn1-c1ccc(Cl)cc1 | 6 | -32 | 14 | 25* | 26* | 17
O=c1[nH]c2ccsc2c(=O)n1CCO | -12 | 13 | nt | nt | nt | nt
Cc1cc(Cl)c(S(=O)(=O)N2CCN(c3ccc(F)cc3)CC2)cc1OCC(=O)NC1CCCCC1 | 23 | -54 | 0 | 2 | nt | nt
CCCCCSc1nnc(-c2ccccc2N)c(=O)[nH]1 | -7 | -11 | 7 | 19* | 15 | 12
Cc1ccc(C(C(=O)NC2CCCC2)N(C(=O)Cc2cccs2)c2ccc(C)c(C)c2)o1 (configuration not stated) | -7 | -26 | 18 | 24* | 14 | 9
O=P(CCCCCCCCCP(=O)(c1ccccc1)c1ccccc1)(c1ccccc1)c1ccccc1 | -16 | 27 | -7 | 18* | 2 | 111*
Cc1cc(N2CCN(c3ccccc3)CC2)n2c(n1)nc1ccccc12 | -28 | -40 | 12 | 22* | 3 | 5
O=C(O)c1cn(Cc2ccccc2Cl)c2ccc(S(=O)(=O)N3CCOCC3)cc2c1=O | -2 | 16 | 7 | nt | nt | nt
Cc1ccc(-c2cc(C(F)F)n3ncc(C(=O)N4CCN(c5ccccn5)CC4)c3n2)cc1 | -7 | -28 | 6 | 20* | 19 | 17
CCOC(=O)CNc1c(-c2ccccc2)nc2ccc(Cl)cn12 | -12 | 5 | 1 | -1 | nt | nt
CC(C)n1c(C(=O)OCC(=O)NCc2ccc3c(c2)OCO3)cc2sccc21 | -3 | -28 | 6 | 22* | 8 | 8
CC(=O)c1ccc(NC(=O)CSc2nnc(Cn3c(=O)sc4ccccc43)n2C)cc1 | 12 | 16 | -7 | -2 | nt | nt
O=C(NCCCN1CCN(c2ccccc2F)CC1)C1CCN(S(=O)(=O)N2CCOCC2)CC1 | 4 | 5 | -1 | 2 | nt | nt
c1ccc(N2CCN(c3nc(NCc4ccco4)c4ccccc4n3)CC2)cc1 | 32* | -7 | 12 | 19* | 9 | 7
CCCCN1C2=NCCCN2c2cc(C)c(C)cc21 | -6 | -13 | 13 | 22* | 11 | 6
CC(C)c1ccc(-c2nnn(Cc3nc4ccccc4s3)n2)cc1 | -24 | -60 | 16 | 23* | 16 | 23*
SMILES | NPY-Y2 PAM-ag | NPY-Y1 PAM-ag | NPY-Y1 antag | NPY-Y2 antag | NPY-Y1 antag ct | NPY2 antag conf
CCOP(=O)(OCC)C(C#N)=C1SCN(c2ccccc2)CS1 | -7 | 4 | -2 | 0 | nt | nt
CCOc1ccccc1-c1nc(-c2ccc(NC(=O)Cc3ccccc3OC)cc2)no1 | -19 | -26 | 4 | 1 | nt | nt
CNc1nnc(Sc2ncccc2[N+](=O)[O-])s1 | 8 | 4 | nt | nt | nt | nt
CCOC(=O)N1CCN(CC(O)COCc2ccc(OC)c(OC)c2)CC1 (configuration not stated) | -10 | -34 | -2 | 1 | nt | nt
Cc1ccc(Nc2c(-c3ccc(N4CCOCC4)cc3)nc3ncccn23)cc1C | 9 | -35 | -1 | -2 | nt | nt
CN(Cc1ccco1)C(=O)Cn1nc(-c2ccc(Cl)cc2)ccc1=O | -1 | -3 | 4 | nt | nt | nt
Cc1cccc(NC2=C/C(=N/S(=O)(=O)c3cccs3)c3ccccc3C2=O)c1 | -13 | -30 | -3 | -9 | nt | nt
COc1ccc(/C=C/C(=O)NC(C)CCc2ccccc2)cc1 (configuration not stated) | 3 | 2 | 19 | 22* | 11 | 7
Cc1cccc(-c2cc(C(=O)Nc3ccc4c(c3)OCCO4)c3ccccc3n2)c1 | -34 | -76 | 3 | 26* | 26* | 43*
Cc1ccccc1COC(=O)c1nn(-c2ccccc2)nc1N | -26 | -32 | 19 | nt | nt | nt
COCCn1c(C(=O)N2CCCC2)cc2c1C[C@H]1CN(C(=O)c3ccccc3)[C@@](Cc3ccc(F)cc3)(C(=O)OC)[C@@H]21 | 1 | -32 | 14 | 11 | nt | nt
Cc1ccc(-c2nn3c(C)nnc3c3ccccc23)cc1S(=O)(=O)NC(C)c1ccccc1 (configuration not stated) | -26 | -8 | 4 | 18* | 12 | 19*
Cc1ccc(-n2nc(C(=O)c3ccccc3)n3c(=O)c(Cc4ccccc4)nnc23)cc1 | -21 | -41 | 17 | 18* | 73* | 99*
COCC(COCCCNC(=O)Nc1ccc(Br)cc1)OC (configuration not stated) | 2 | -6 | -6 | 2 | nt | nt
COc1cc(/C=N/NC(N)=O)ccc1OCC(=O)Nc1ccc(C)c(C)c1 | -16 | -14 | -1 | 18* | 11 | 34*
CCOc1ccc(C(CC(=O)O)n2cnnn2)cc1 (configuration not stated) | 17 | 11 | -4 | nt | nt | nt
Cc1cc(C)nc(Sc2ncnc(N)c2[N+](=O)[O-])n1 | 18 | 7 | -4 | nt | nt | nt
COC(=O)c1c(-c2ccc(F)cc2)csc1NC(=O)c1ccco1 | -10 | -6 | 11 | 25* | 11 | 12
CCC(C)N(C(=O)COC(=O)/C=C/c1ccc(O)c(OC)c1)C1CCS(=O)(=O)C1 (configuration not stated) | -1 | 9 | 4 | 18* | 1 | 0
O=C(Cc1ccc2c(c1)CCCC2)Nc1ccc2ccccc2c1 | -14 | -11 | 18 | 18* | 11 | 13
